NR2E3 ag-1 = human photoreceptor-specific nuclear receptor agonism; Q9Y5X4; CHO-S Gal4-NCOR/VP16-NR2E3 two-hybrid, luciferase; inhibition of corepressor binding, % at 3.98 µM; actives 0.35% (n = 360,000); AID 602229;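 active = inhibition above the mean of all tested compounds plus 3 SD, cut at about 70% in these data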;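 note: 0% = DMSO with NR2E3 transfected cells and 100% = cells lacking NR2E3 construct; higher means lower luciferase signal from less NR2E3 corepressor binding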
SMARCA2 activ = activators of SMARCA2 function | MG213 cells, MMTV-luciferase reporter, dexamethasone, overnight | activation, % at 9.1 µM | actives 1% (n = 370,000); in the data active = activation above about 7.8%;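 note: 0% = vehicle wells and 100% = reference activator wells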
JMJD2C inh = inhibitors of human GASC-1 (JMJD2C) demethylase; Q9H3R0; GST-JMJD2C(1-420) H3K9me3 demethylation, DELFIA europium; inhibition, % at 2.35 µM; actives 0.069% (n = 330,000);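 active = more than half of a compound's replicate wells show inhibition beyond 50%, single wells judged on their own value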;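 note: signal counts dimethyl H3K9 product captured on neutravidin plate; 0% = median of DMSO wells and 100% = 0.3 times that DMSO median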
DAX1 inh-1 = blocks DAX1 repression of SF-1 activated StAR promoter. HEK293T StAR-luciferase reporter, SF-1/DAX-1 repression relief. inhibition, % at 6.8 µM. actives 1.1% (n = 370,000);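 active = inhibition above the mean over all tested compounds plus 3 SD, cut at about 3.6% in these data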;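 note: 0% = DAX-1 cells with DMSO and 100% = cells lacking DAX-1 with DMSO; higher inhibition means more luminescence from relief of DAX-1 repression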
NR2E3 ag-2 = agonists of human nuclear receptor NR2E3; GST-NR2E3/biotin-RetCOR TR-FRET, 1536-well; inhibition of corepressor binding, % at 4.78 µM; actives 0.12% (n = 320,000);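 active = percent inhibition above the cutoff of mean plus 3 SD of all tested compounds, set per screening campaign, cut at about 20% in these data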;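 note: 0% = DMSO wells and 100% = biotin wells as full block of FRET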
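System: GST-NR2E3 and biotin-RetCOR proteins; probe or stimulus: 7 nM biotin-RetCOR; doses: compound at 4.8 µM, single dose; schedule: Compound–protein incubation for 5 h at 4 °C; detection: time-resolved FRET; read-out: percent inhibition; controls: biotin wells as high control, 0.6% DMSO wells as low control; format: 1536-well plates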
DAX1 inh-2 = inhibits human nuclear receptor DAX1; AID 504766; actives 0.99% (n = 340,000); HEK293 Gal4-DAX1 luciferase reporter, luminescence; inhibition, % at 6.75 µM;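 active = inhibition above the mean over all tested compounds plus 3 SD, cut at about 4.2% in these data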;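 note: 0% = DAX1-transfected cells with DMSO and 100% = empty-vector control cells with DMSO; inhibition shows as a rise in luminescence from relieved DAX1 repression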
Target sequence (P51843 207-470 limits assumed): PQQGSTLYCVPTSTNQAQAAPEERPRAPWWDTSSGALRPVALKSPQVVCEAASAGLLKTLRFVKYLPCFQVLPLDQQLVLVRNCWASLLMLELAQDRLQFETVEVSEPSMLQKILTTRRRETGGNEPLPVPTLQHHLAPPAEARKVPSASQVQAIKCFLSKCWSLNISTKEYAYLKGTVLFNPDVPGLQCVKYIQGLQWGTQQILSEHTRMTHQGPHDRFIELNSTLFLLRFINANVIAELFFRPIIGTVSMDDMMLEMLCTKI
DAX1 inh confirm = NR0B1 (human) inhibition, confirmation | shares compounds with DAX1 inh-1 | HEK293T StAR-promoter luciferase reporter, SF-1/DAX-1 repression | actives 87% (n = 2,400) | inhibition, % at 6.8 µM;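 active = inhibition above the average of every tested compound plus 3 SD, cut at about 3.8% in these data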;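 note: 0% = DAX-1 cells with DMSO and 100% = no DAX-1 control cells with DMSO; active compounds raise luminescence by relieving repression of the StAR reporter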
SF1 AF2mut Luc = counter-screen for DAX1 inhibitors: nonselective inhibitors with SF-1 AF2 mutant; shares compounds with DAX1 inh-1; HEK293 StAR-luciferase, luminescence; inhibition, % at 6.8 µM; actives 78% (n = 2,400); AID 652136;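 active = inhibition above the mean of all tested compounds plus 3 SD, cut at about 3% in these data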;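 note: 0% = DAX-1 transfected cells with DMSO and 100% = cells without DAX-1 with DMSO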
Numbers without * were called inactive; x = no result given. Compounds with a hit are over-represented: about 3.2% of the library has one in this group of screens.

SMILES	NR2E3 ag-1	SMARCA2 activ	JMJD2C inh	DAX1 inh-1	NR2E3 ag-2	DAX1 inh-2	DAX1 inh confirm	SF1 AF2mut Luc
COc1cc(NC(=O)c2ccccc2)c(C)cc1NC(=O)CSc1nnc(-c2ccco2)n1Cc1ccco1	x	-3	x	0	x	x	x	x
COc1cc(/C=N/Nc2nc3ccccc3o2)cc(OC)c1O	-75	0	3	0	-4	0	x	x
CCN(Cc1cn(Cc2ccccc2)nn1)S(=O)(=O)c1ccccc1Br	x	-2	x	-1	x	x	x	x
O=S1(=O)CC(N2CC=CC2)CN1Cc1cn(Cc2ccc(F)cc2)nn1 (stereo not given)	-9	-6	x	5.2*	x	x	2	1
O=[N+]([O-])c1ccc(Cl)c(S(=O)(=O)Nc2cccc(-c3ccc(N4CCOCC4)nn3)c2)c1	-38	2	3	5.5*	4	-1	9.5*	4.5*
Cc1ccc(C(=O)N2c3ccccc3CC2C)o1 (stereo not given)	-147	8	-16	5.4*	4	1	7.5*	6.5*
C=CCN1C(=O)[C@H](CC(=O)N2CCN(C(=O)C3CC3)CC2)[C@@]2(C(=O)OCC)CCCC=C12	x	-2	x	-1	x	x	x	x
CC(C)C[C@@H]1COc2cccc(N3CCCC3)c2S(=O)(=O)N1C	x	-1	x	-1	x	x	x	x
COc1ccc(-c2ccc3ccccc3n2)cc1	-148	6	19	12*	1	-1	20*	8.7*
Cc1cc(OCc2cc(C(=O)N3CCCCCC3)no2)cc(C)c1Cl	-76	3	2	5.5*	5	1	7.1*	4.1*
Nc1cc(=O)[nH]c(SCc2cccc3ccccc23)n1	-35	-4	-3	0	0	1	x	x
CC(=O)c1ccc(NC(=O)c2ccc(C)c(Br)c2)cc1	-95	7	-2	4.9*	2	3	12*	9.4*
Clc1cccc(CON/C=N/c2ncnc3sccc23)c1	15	-3	-11	-1	4	-1	x	x
C(=Cc1c[nH]c2ccccc12)c1nccc2ccccc12	-175	5	x	15*	x	-2	14*	7.1*
Fc1ccccc1/C=C/c1ccc2ccccc2n1	-153	4	-5	5.8*	-5	-4	14*	3.5*
C=CCN1C(=O)[C@H](CC(=O)N2CCC(c3ccccc3)CC2)[C@@]2(C(=O)OCC)CCCC=C12	x	-4	x	-2	x	x	x	x
COC(=O)[C@]12C[C@H](CC(=O)NCc3ccc(C)o3)C(=O)N(Cc3ccco3)C1=C[C@H](C(C)C)O[C@@H]2C1CC1	x	3	x	-1	x	x	x	x
O=C(N/N=C/c1cc([N+](=O)[O-])ccc1O)c1ccc2c(c1)OCCO2	-23	-4	8	0	1	-1	x	x
c1ccc(C2=NNC(=NC3CC3)SC2)cc1	-86	1	-10	6.8*	4	-2	5.3*	2
Cc1cccc(N2CCN(CC(O)COc3ccc(Cl)cc3)CC2)c1 (stereo not given)	-14	1	-3	0	2	1	x	x
COc1ccccc1-c1nc(-c2cccc(C)c2)no1	-132	6	-9	6.6*	2	5.6*	16*	6.2*
O=C(Nc1ccc2c(c1)OCCO2)c1cccnc1	-54	1	-1	1	3	1	x	x
Cc1ccc(S(=O)(=O)N[C@@H](CC(C)C)C(=O)N2CCC(C(=O)N[C@H](C(=O)O)C(C)C)CC2)cc1	-35	2	1	-1	3	2	x	x
O=c1cc(CN2CCN(S(=O)(=O)c3ccc4ccccc4c3)CC2)nc2sccn12	-12	0	-2	0	2	1	x	x
COC(=O)[C@H](CC(C)C)N(Cc1cn(Cc2ccccc2)nn1)S(=O)(=O)c1ccc(F)cc1Br	x	-6	x	0	x	x	x	x
O=C(Nc1ccc(Cl)cc1Cl)c1ccc2c(=O)n3c(nc2c1)CCC3	-109	5	-3	8.7*	-3	3	11*	7.5*
CCN1CCN(c2ccc(S(=O)(=O)N3CCCCC3)cc2NC(=O)/C=C/c2ccc(Cl)cc2)CC1	-27	-1	x	4.8*	x	0	1	0

High-throughput results: PubChem BioAssay, several laboratories
